# Measured values of several laboratories.
# GRM7: Metabotropic glutamate receptor 7 (GRM7, Homo sapiens, UniProt Q14831)
# MTNR1B: Melatonin receptor type 1B (MTNR1B, Homo sapiens, UniProt P49286)
target,assay,setting,measurement,value,SMILES
"Cyclin-dependent kinase 7 (CDK7, Homo sapiens, UniProt P50613)","binding, competition with immobilised ligand",,Kd,860 nM,Cc1cc(Nc2cc3ncccc3c(N[C@@H]3C[C@H]4CC[C@@H](C3)N4CCC#N)n2)n[nH]1
GRM7,"calcium signal, agonist",,EC50,> 16700 nM,COc1ccc(-c2nsc(NC(=O)[C@@H]3C[C@H]3C)c2C)cc1
MTNR1B,"β-arrestin recruitment, agonist",,EC50,3.09 nM,COCC(CNC(C)=O)c1cccc2ccc(OC)cc12 (centres unmarked)
"Transformer-2 protein homolog beta (Homo sapiens, UniProt P62995)",binding,lysate,Kd,36 nM,Cc1cc2nc3c(=O)[nH]c(=O)nc-3n(C[C@H](O)[C@H](O)[C@H](O)COP(=O)(O)OP(=O)(O)OC[C@H]3O[C@@H](n4cnc5c(N)ncnc54)[C@H](O)[C@@H]3O)c2cc1C
MTNR1B,cell-free assay,,Ki,6.92 nM,COc1ccc(Br)c(CNc2cccnc2)c1
MTNR1B,"cell-free assay, radioligand",,Ki,1100 nM,Nc1nc(NCc2ccc(Oc3ccccc3)cc2)nc(-c2c(F)cccc2CO)n1
MTNR1B,cell-free assay,,Ki,1410 nM,Clc1ccc(CNc2cccc(-c3nnc[nH]3)c2)c(Br)c1
MTNR1B,"cAMP, agonist, TR-FRET",,EC50,39.8 nM,CCc1ccc2scc(CCNC(C)=O)c2c1
GRM7,"cAMP, agonist, luciferase",,EC50,28 nM,C[C@H](C(=O)N[C@@H]1COc2ccccc2[C@H]1S(C)(=O)=O)c1ccc(F)cc1
MTNR1B,"ligand displacement, radioligand",cell membranes,Ki,~100 nM,O=C(NCCc1cccc2ccccc12)C1CCC1
"Peptidyl-prolyl cis-trans isomerase NIMA-interacting 1 (PIN1, Homo sapiens, UniProt Q13526)","enzyme activity, inhibitor",,Ki,77000 nM,COc1ccc2c(c1)C(=O)C1(CCc3ccccc31)O2 (centres unmarked)
MTNR1B,"β-arrestin recruitment, agonist",,EC50,60.3 nM,COc1cc(I)c2[nH]cc(CCNC(C)=O)c2c1
"5-hydroxytryptamine receptor 1B (HTR1B, Homo sapiens, UniProt P28222)","ligand displacement, radioligand",,Ki,73 nM,O=C1c2ccccc2CCN1CCCCN1CCN(c2cccc(Cl)c2Cl)CC1
"UDP-glucuronosyltransferase 2B7 (UGT2B7, Homo sapiens, UniProt P16662)","enzyme activity, inhibitor",pH 7.4,Ki,5700 nM,C=C1CC[C@@H]2[C@](C)(CO)[C@H](O)CC[C@@]2(C)[C@@H]1C/C=C1/C(=O)OC[C@H]1O
